# Source: PubChem (several laboratories)
# In the library only some 1.8% were active in any assay of this set; here they are far more common.
# CASP6 VEID inh: caspase-6 (human) enzyme inhibition; purified caspase-6, Z-VEID-R110 cleavage fluorescence; inhibition, % at 12.5 µM; actives 0.53% (n = 350,000);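 active = mean inhibition across replicates at least about 35%, with every replicate also reaching that limit, limit read from the data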;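 note: 0% = median of neutral control wells and 100% = no fluorescence left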
# NSD2 HMT inh: inhibitors of human histone methyltransferase NSD2; inhibition, % at 12.5 µM; actives 0.54% (n = 310,000); NSD2 peptide methylation, AlphaScreen, 120 min; AID 743445; in the data active = inhibition above about 50%
# Target sequence (O96028 whole entry, looked up): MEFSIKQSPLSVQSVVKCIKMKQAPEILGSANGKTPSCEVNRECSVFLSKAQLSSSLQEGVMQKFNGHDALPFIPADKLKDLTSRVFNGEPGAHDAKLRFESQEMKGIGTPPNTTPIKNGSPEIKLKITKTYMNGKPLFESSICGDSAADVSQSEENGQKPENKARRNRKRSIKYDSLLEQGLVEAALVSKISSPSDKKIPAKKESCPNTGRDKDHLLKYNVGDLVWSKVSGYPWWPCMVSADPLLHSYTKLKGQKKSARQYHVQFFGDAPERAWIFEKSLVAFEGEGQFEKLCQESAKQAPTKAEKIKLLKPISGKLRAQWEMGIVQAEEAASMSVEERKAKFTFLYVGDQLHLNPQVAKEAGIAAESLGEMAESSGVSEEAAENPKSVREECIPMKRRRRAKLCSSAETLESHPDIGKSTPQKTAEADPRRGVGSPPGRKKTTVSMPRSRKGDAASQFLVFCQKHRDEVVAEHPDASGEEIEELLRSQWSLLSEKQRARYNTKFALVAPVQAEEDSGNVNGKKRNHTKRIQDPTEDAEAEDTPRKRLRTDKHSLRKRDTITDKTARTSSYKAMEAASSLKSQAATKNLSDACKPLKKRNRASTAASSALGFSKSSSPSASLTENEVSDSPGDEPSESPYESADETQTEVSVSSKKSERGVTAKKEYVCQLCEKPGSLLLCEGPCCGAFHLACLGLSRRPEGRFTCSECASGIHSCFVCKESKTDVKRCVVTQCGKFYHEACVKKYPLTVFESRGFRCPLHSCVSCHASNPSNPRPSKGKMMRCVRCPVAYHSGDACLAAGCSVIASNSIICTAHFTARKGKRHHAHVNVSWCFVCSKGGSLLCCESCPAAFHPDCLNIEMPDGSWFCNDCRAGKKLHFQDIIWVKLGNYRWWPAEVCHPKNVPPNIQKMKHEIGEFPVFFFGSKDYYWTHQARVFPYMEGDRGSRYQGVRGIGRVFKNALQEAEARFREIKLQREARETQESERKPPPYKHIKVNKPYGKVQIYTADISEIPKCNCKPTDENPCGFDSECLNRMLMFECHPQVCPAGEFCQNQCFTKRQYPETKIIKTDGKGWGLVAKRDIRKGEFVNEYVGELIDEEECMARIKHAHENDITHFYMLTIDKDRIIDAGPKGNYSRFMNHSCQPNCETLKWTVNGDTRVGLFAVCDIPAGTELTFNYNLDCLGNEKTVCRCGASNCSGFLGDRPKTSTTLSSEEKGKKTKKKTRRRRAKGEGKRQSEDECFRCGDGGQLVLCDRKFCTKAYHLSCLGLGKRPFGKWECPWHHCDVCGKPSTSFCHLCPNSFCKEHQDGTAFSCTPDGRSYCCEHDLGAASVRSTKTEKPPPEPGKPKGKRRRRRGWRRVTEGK
# LEDGF integ inh: blocks HIV-1 LEDGF/p75-dependent DNA integration; TR-FRET IN-LEDGF/p75 DNA integration, Eu/Cy5; inhibition, % at 3.7 µM; actives 0.64% (n = 370,000); AID 743269;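 active = inhibition above the screen-wide mean plus 3 SD, cut at about 13% in these data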;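 note: signal is the Cy5 over europium emission ratio at 671 and 618 nm; 0% = plate median of compound wells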
# UHRF1 MBD2 ctr: human UHRF1 methylated DNA binding inhibitors | UHRF1 binding to methylated oligo, TR-FRET | inhibition, % at 4.4 µM | actives 0.75% (n = 370,000); in the data active = inhibition above about 21%;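 note: UHRF1 SRA domain binding a hemimethylated CpG hairpin DNA probe; 0% = median of test compound wells and 100% = reference inhibitor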
# TDP2 inh: TDP2 (human) inhibition, absorbance primary screen | recombinant TDP2, T5PNP hydrolysis, p-nitrophenol absorbance 415 nm | AID 720702 | inhibition, % at 12.8 µM | O95551 | actives 0.34% (n = 370,000);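 active = inhibition above the mean of all tested compounds plus 3 SD, set per campaign, cut at about 25% in these data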;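 note: 0% = DMSO with enzyme and 100% = buffer with substrate but no TDP2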
#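 Test system: human TDP2 enzyme; Input: 120 nM TDP2 per well; Buffer or medium: Mg2+-containing Tris-HCl buffer, pH 7.5; Reagent: 5 mM T5PNP; Dosing: 12.8 µM single point, 1% DMSO; Incubation: reaction 2 h, 37 °C; Detection: p-Nitrophenol epi absorbance; Read-out: % inhibition relative to enzyme-containing and enzyme-free wells; Replicates: single well per compound.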
# MBD2 DNA inh: blocks human MBD2 binding to methylated DNA | AID 686964 | actives 0.31% (n = 370,000) | TR-FRET, MBD2 binding to methylated oligonucleotide | inhibition, % at 4.4 µM; in the data active = inhibition above about 13%
# IN multimer act: counter-screen for LEDGF/p75 integration inhibitors: HIV-1 integrase multimerization activators. activation, % at 7.7 µM. actives 17% (n = 2,000). AID 1053131. TR-FRET HIV-1 integrase multimerization, biochemical. shares compounds with LEDGF integ inh; in the data active = activation above about 8.9%
# TR-FRET interf: counter-screen for LEDGF/p75 integration inhibitors: TR-FRET optical interference; shares compounds with LEDGF integ inh; TR-FRET optical interference counterscreen, HIV-1 IN multimerization; inhibition, % at 7.7 µM; 2,000 tested, under 10 active; AID 1053135;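 active = inhibition above the mean over all tested compounds plus 3 SD, which no compound reached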;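 note: 0% = integrase with antibodies and DMSO and 100% = antibodies without integrase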
# LEDGF integ conf: confirmation of HIV-1 LEDGF/p75-dependent integration inhibitors; actives 36% (n = 2,000); inhibition, % at 3.7 µM; shares compounds with LEDGF integ inh; TR-FRET LEDGF/p75-dependent HIV-1 integration, biochemical; in the data active = inhibition above about 14%
# * = called active by the depositor; nt = not tested or not shown.
SMILES,CASP6 VEID inh,NSD2 HMT inh,LEDGF integ inh,UHRF1 MBD2 ctr,TDP2 inh,MBD2 DNA inh,IN multimer act,TR-FRET interf,LEDGF integ conf
N#Cc1nc(COc2ccccc2Cl)oc1N1CCCC1,-3.2,6.1,18.6*,8.2,3.5,6.9,0.8,-4.2,-6.9
Nc1c(C(=O)N/N=C/c2cccnc2)oc2nc(-c3ccco3)cc(-c3ccco3)c12,88.8*,8.2,52.7*,17.4,3.5,3.7,39.5*,-199.0,91.2*
O=C(Nc1nc(-c2ccccc2)c(-c2ccccc2)o1)c1ccc(F)cc1,nt,-0.5,26.0*,1.1,-2.0,0.3,-0.1,0.4,18.4*
Cc1ccc(-c2nc3ccc(C)cn3c2Cc2ccsc2)cc1,2.8,nt,-0.8,13.3,-1.6,5.4,nt,nt,nt
C[C@H](CO)N1C[C@H](C)[C@H](CN(C)C(=O)C2CC2)Oc2cc(C3=CCCCC3)ccc2S1(=O)=O,3.0,nt,nt,nt,nt,nt,nt,nt,nt
CCC(CC)C(=O)N(C)c1c(C)nc2c(OCc3ccc(F)c(F)c3)cccn12,nt,-0.2,21.1*,-0.3,1.6,2.5,1.4,-4.7,3.4
Cc1ccc(S(=O)(=O)NC2=NCN(CCN3CCOCC3)CN2)cc1,nt,-0.1,22.4*,0.3,3.4,-0.2,-0.7,3.7,-1.2
Cc1ccc(S(=O)(=O)Nc2ccc3c(c2)C(=O)N([C@@H](C)CO)C[C@@H](C)[C@@H](CN(C)S(=O)(=O)c2ccc(F)cc2)OCCCC[C@@H](C)O3)cc1,1.8,nt,nt,nt,nt,nt,nt,nt,nt
Cc1cc(=O)oc2cc(NC(=O)CC3(CC(=O)O)CCCC3)ccc12,1.3,-1.6,21.3*,-2.4,17.4,-6.8,-1.5,5.3,2.5
COC(=O)c1c(C(=O)OC)c(C)n(Cc2ccco2)c1C,nt,-5.9,0.1,12.6,9.9,5.4,nt,nt,nt
O=C(Nc1cccc(C(F)(F)F)c1)c1ccc2nc(-c3ccco3)c(-c3ccco3)nc2c1,nt,4.8,-0.8,0.0,-5.6,2.4,nt,nt,nt
CCC(=O)Nc1ccc2c(c1)OC[C@@H](C)N(CC1CCOCC1)C[C@@H](C)[C@H](OC)CN(C)C2=O,0.1,nt,nt,nt,nt,nt,nt,nt,nt
O=C(/C=C/c1ccco1)NC1CCCC1,17.2,-8.6,2.4,7.0,-1.9,5.6,nt,nt,nt
C=CCN1C(=O)/C(=C/c2ccc(O)c(OC)c2)S/C1=N/c1nccs1,nt,-1.5,-1.9,-1.8,-14.3,0.8,nt,nt,nt
CN(C)C(=O)c1cccc(-c2ccc([C@H]3[C@@H](CO)N4CCCCN(CCC(F)(F)F)C[C@@H]34)cc2)c1,-1.5,nt,nt,nt,nt,nt,nt,nt,nt
Cn1c(=O)c2c(nc(SCc3ccc(C(=O)O)cc3)n2C)n(C)c1=O,12.0,-0.8,14.1*,0.4,-6.3,-3.7,-2.6,13.0,7.9
CN(C)c1ncnc2c1ncn2-c1ccccc1,-1.0,-1.8,-1.7,4.5,2.7,-3.1,nt,nt,nt
Cc1ccc(C2CC(=O)N3CN(c4ccc(Br)cc4)CSC3=C2C#N)o1 (stereo not drawn),nt,nt,42.8*,41.3*,-0.4,6.8,8.5,-42.9,39.8*
O=C(CCCN1C(=O)/C(=C\c2cccs2)SC1=S)Nc1ccc(C(=O)O)cc1,1.4,13.1,-1.6,0.6,1.1,9.1,nt,nt,nt
N#Cc1cc2c(=O)n3ccccc3nc2n(Cc2ccco2)c1=NC(=O)c1ccco1,7.4,4.1,30.1*,22.0*,6.2,3.9,-0.3,1.7,5.1
CC1CCC(NC(=O)C2CCN(S(=O)(=O)c3ccc4nc5c(c(C(=O)O)c4c3)CC(C)CC5)CC2)CC1 (stereo not drawn),21.3,8.3,-2.0,1.6,-8.9,1.6,nt,nt,nt
C[C@@H]1CCCCO[C@H](CN(C)C(=O)Nc2ccc3c(c2)OCO3)[C@H](C)CN([C@H](C)CO)C(=O)c2cc(NC(=O)CCC(F)(F)F)ccc2O1,1.6,nt,nt,nt,nt,nt,nt,nt,nt
CCN(CCn1cccn1)Cc1c(C(=O)N2CCCCCCC2)nc2ccc(Cl)cn12,-0.3,23.6,26.8*,8.3,-4.1,0.5,1.1,-5.8,-4.5
CCCn1c(NC(=O)c2ccccc2)nc2ccccc21,nt,-1.1,18.8*,-1.0,-7.7,1.5,-2.5,12.7,23.6*
O=[N+]([O-])c1ccc2c(c1)nc1n2CCN(c2ccccc2)C1,-2.3,-0.8,16.8*,0.7,-2.1,1.9,0.2,-0.9,7.4
SMILES,CASP6 VEID inh,NSD2 HMT inh,LEDGF integ inh,UHRF1 MBD2 ctr,TDP2 inh,MBD2 DNA inh,IN multimer act,TR-FRET interf,LEDGF integ conf
O=C(CN1C(=O)S/C(=C/C=C/c2ccccc2)C1=O)Nc1ccc(C(=O)O)cc1,27.6,10.6,2.1,-2.4,-4.0,-0.5,nt,nt,nt
COc1ccccc1S(=O)(=O)N[C@@H]1CC[C@@H](CCNC(=O)C2CCC2)O[C@H]1CO,-0.5,nt,nt,nt,nt,nt,nt,nt,nt
CCC(=O)N1[C@@H](CO)[C@@H](c2ccc(-c3cccnc3)cc2)[C@@H]1CN(CC)C(C)=O,2.7,nt,nt,nt,nt,nt,nt,nt,nt
Cc1ccc(/C=C2\SC(=S)N(C3CCS(=O)(=O)C3)C2=O)o1 (stereo not drawn),34.1,13.5,23.6*,16.6,-2.5,-3.6,1.3,-6.6,6.3
CC(=O)NC(=S)Nc1ccc(NC(=S)NC(=O)/C=C/c2ccco2)cc1,1.8,1.4,3.4,-2.0,-5.0,0.1,nt,nt,nt
C[C@H]1CN([C@@H](C)CO)C(=O)c2cc(NS(C)(=O)=O)ccc2O[C@H]1CN(C)C(=O)Nc1ccc2c(c1)OCO2,12.3,nt,nt,nt,nt,nt,nt,nt,nt
COc1ccc(CNC(=O)CN(CCC(C)C)S(=O)(=O)c2ccc3c(c2)OCCO3)cc1,2.7,-1.8,22.6*,1.7,9.2,-0.4,5.5,-27.9,-0.1
O=C(CSc1nnc(-c2ccco2)c(-c2ccco2)n1)Nc1ccccc1,nt,11.2,37.7*,40.8*,-6.9,10.6,3.1,-15.3,54.7*
C[C@@H]1CN([C@H](C)CO)C(=O)c2cccc(NC(=O)C3CC3)c2O[C@H]1CN(C)C,1.4,nt,nt,nt,nt,nt,nt,nt,nt
CCCCOc1ccc(C(=O)N/C(=C\c2ccc([N+](=O)[O-])cc2)C(=O)OCc2ccco2)cc1,nt,-1.5,20.7*,-1.5,1.0,7.2,0.2,-1.2,-2.3
C[C@@H]1CN([C@H](C)CO)C(=O)c2c(c3ccccc3n2C)-c2ccccc2CO[C@@H]1CN(C)C(=O)[C@@H]1CCCN1C,-1.4,nt,nt,nt,nt,nt,nt,nt,nt
Cc1c(Nc2nc3ccccc3nc2N2CCN(c3ccccc3)CC2)c(=O)n(-c2ccccc2)n1C,nt,1.0,0.6,1.7,-13.8,-6.1,nt,nt,nt
c1ccc2c(-c3c[nH]c4ccccc34)c3ccccc3nc2c1,nt,-3.8,-2.1,-1.9,9.1,1.3,nt,nt,nt
